T cruzi repl: inhibitors of intracellular T. cruzi growth, primary screen, luminescence, NIH3T3 host cells; T. cruzi beta-gal in NIH3T3, 90 h; inhibition, % (test concentration not listed); actives 1.4% (n = 300,000); AID 1885, 2009;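 active means mean inhibition across valid replicates above about 55%, limit read from the data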;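 further: signal also drops with host cell toxicity which is not excluded here; 0% = plate median of DMSO wells and 100% = zero luminescence signal; higher percent means less beta-gal luminescence so fewer parasites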
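Test system: β-gal T. cruzi (Tulahuen C4) inside NIH/3T3 cells / Quantity: 5,000 cells/well / Measured by: luminescence from GalScreen with 0.05% NP40, read after 60 min / Medium: DMEM plus 2% FBS / Measure: parasite load inhibition, % / Reagent: Tulahuen C4 trypomastigotes, 5000/well / Schedule: co-culture of at least 90 h after 3 h attachment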
CHOP UPR activ: activators of apoptotic CHOP UPR arm, primary screen, cell-based, CHO-CHOP luciferase reporter, luminescence, uHTS; actives 0.34% (n = 330,000); activation, % at 10 µM; UPR activation; percent of tunicamycin response over DMSO baseline; AID 449763, 2010;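 active means at 10 µM dose, activation of 40% or more, normalized to positive control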;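 further: 100% = tunicamycin at 10 µg/mL and 0% = DMSO alone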
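measured by = luciferase luminescence | assay system = CHO-CHOP cells, stable luciferase reporter of PERK-eIF2a-CHOP signalling | amount = 500 reporter cells seeded per well | timing = 6 h compound exposure at 37 °C after overnight seeding | controls = positive tunicamycin 10 µg/mL, negative DMSO alone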
UPR XBP1 act: activators of adaptive XBP1 UPR arm, primary screen, cell-based, CHO-XBP1 luciferase reporter, luminescence, uHTS. actives 0.33% (n = 330,000). IRE1-XBP1 UPR activation; percent of tunicamycin response, DMSO as zero. AID 463104, 2010. activation, % at 20 µM;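 active means versus positive control, 20 µM dose yields 30% or more activation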;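 further: 100% = tunicamycin at 10 µg/mL and 0% = DMSO only wells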
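Material: CHO-XBP1 cells stably carrying IRE1-XBP1-driven luciferase reporter | Medium: F12 with 10% serum | Compound dosing: 20 µM single concentration, DMSO 1% | Incubation: Overnight seeding at 37 °C, 6 h compound treatment at 37 °C | Detection: Steady-Glo luminescence read | Read-out basis: % activation of reporter signal versus tunicamycin and DMSO controls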
L major viab: Leishmania major promastigote growth inhibition, primary screen. inhibition, % at 10 µM. Leishmania major promastigotes, resazurin fluorescence viability. actives 9% (n = 200,000). AID 1063, 2008; in the data active means inhibition above about 50%;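 further: promastigotes grown with compound for 44 hours at 28 °C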
CHOP inhibitor: inhibitors of CHOP promoter induction, primary screen, cell-based, unfolded protein response, luciferase reporter | CHO-K1 CHOP-promoter luciferase, tunicamycin-induced, 15-18 h | inhibition, % at 10 µM | actives 3.8% (n = 220,000);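 active means compounds that reduced the stress-induced luciferase reporter signal by more than about 70% of percent inhibition, limit read from the data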;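 further: 0% = tunicamycin plus vehicle and 100% = wells without tunicamycin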
Dynein transport: inhibitors of GR-EGFP nuclear translocation, primary screen, dynein cargo transport inhibitor project, imaging, high-content, 3617.4 mouse cells; test concentration mostly 20 µM; stimulated with dexamethasone, 1 µM; hits give low values; z-score, hits read low; actives 0.47% (n = 220,000); AID 1381, 2008;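 active means plate z-score of nuclear minus cytoplasmic receptor signal below a set negative limit, without overly bright fluorescence or cell loss, cut at about -3.5 in these data, passing the limit was not always enough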;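 further: z-score of nuclear minus cytoplasmic ring GR-EGFP intensity difference per well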
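medium = tetracycline-free induction medium containing charcoal-stripped FBS | also added = 1.0 µM final dexamethasone stimulus | schedule = 48 h induction, 1 h compound, 30 min dex at 37 °C | technique = fixed, Hoechst-stained cells imaged at 10x for EGFP | measure = GR-EGFP nuclear translocation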
* marks the source's active call; other numbers are inactive results. This excerpt belongs to a sample that is enriched for hits.

What do the screens show for `CCOc1ccc(N(CC(=O)Nc2cc(Cl)ccc2C)S(C)(=O)=O)cc1`?
T cruzi repl: -3.0; CHOP UPR activ: 1.1; UPR XBP1 act: -4.8

How did Cc1noc2c1C(c1ccc(N(C)C)cc1)C1=C(CC(C)(C)CC1=O)N2 (stereo not drawn) do in these assays?
T cruzi repl: 14.0; CHOP UPR activ: 0.0; UPR XBP1 act: 1.9; L major viab: 3.8; CHOP inhibitor: 16.3; Dynein transport: -0.241

How did Cc1ccc(S(=O)(=O)N(C)c2c(C)ccc(S(=O)(=O)NC(C)(C)C)c2C)cc1 do in these assays?
T cruzi repl: 30.6; CHOP UPR activ: 0.2; UPR XBP1 act: -1.3; L major viab: 98.9*; CHOP inhibitor: 7.3; Dynein transport: 0.253

Results for CCOc1ccc(S(=O)(=O)n2cc(-c3ccccc3)c(N)n2)cc1 ?
T cruzi repl: 1.8; CHOP UPR activ: 1.3; UPR XBP1 act: 3.1; L major viab: -5.4; CHOP inhibitor: 14.0; Dynein transport: -0.48

How did CCOCCn1c(-c2ccc(OC)cc2)nc2ccccc21 do in these assays?
T cruzi repl: -2.8; CHOP UPR activ: 1.2; UPR XBP1 act: 3.6; L major viab: 42.9; CHOP inhibitor: -35.7; Dynein transport: 2.85

What do the screens show for `O=C(NN1C(=O)c2ccccc2NC1c1ccc([N+](=O)[O-])o1)c1ccccc1` (stereo not drawn)?
T cruzi repl: 41.6; CHOP UPR activ: 3.6; UPR XBP1 act: -4.8; L major viab: 86.4*; CHOP inhibitor: 2.6; Dynein transport: 0.337

Results for Cc1cccn2c(=O)c3cc(C(N)=S)c(=N)n(CCCOC(C)C)c3nc12 ?
T cruzi repl: 51.2; CHOP UPR activ: 3.2; UPR XBP1 act: 2.3; L major viab: 87.1*; CHOP inhibitor: 1.3; Dynein transport: -0.993

Results for CCCOc1ccc(C(=O)CCCC(=O)c2ccc(OCCC)cc2)cc1 ?
T cruzi repl: 15.4; CHOP UPR activ: 1.9; UPR XBP1 act: -4.5

Results for Cc1cc(-c2ccccc2)nc(N/N=C/c2ccc(O)cc2O)n1 ?
T cruzi repl: -4.3; CHOP UPR activ: 6.4; UPR XBP1 act: 17.3

Results for Cc1ccccc1OCC(=O)Nc1ccccc1N1CCCCC1 ?
T cruzi repl: 16.4; CHOP UPR activ: 3.2; UPR XBP1 act: 1.0; L major viab: 31.3; CHOP inhibitor: 88.8*; Dynein transport: -0.792

Results for Cc1cc(C(=O)COC(=O)CNC(=O)c2ccccc2)c(C)n1CC1CCCO1 (stereo not drawn) ?
T cruzi repl: -5.9; CHOP UPR activ: -7.0; UPR XBP1 act: -6.3; L major viab: -4.1; CHOP inhibitor: 90.1*; Dynein transport: 0.214

What do the screens show for `NNC(=O)c1cc2ccccc2cc1O`?
T cruzi repl: -24.3; CHOP UPR activ: -2.4; UPR XBP1 act: -0.4; L major viab: 63.8*; CHOP inhibitor: -13.3; Dynein transport: 0.0503

How did Cc1nn(-c2ccccc2)c(Cl)c1CN(C(=O)CCl)c1cccc2ccccc12 do in these assays?
T cruzi repl: 20.9; CHOP UPR activ: 8.4; UPR XBP1 act: -0.4; L major viab: 98.7*; CHOP inhibitor: -70.5; Dynein transport: -0.0795

Results for CCOc1ccc(OCCn2ccnc2)cc1 ?
T cruzi repl: -1.2; CHOP UPR activ: 3.3; UPR XBP1 act: -0.4; L major viab: 28.6; CHOP inhibitor: 35.0; Dynein transport: -0.0826

How did COc1ccc(COc2cc(-c3cccc(OC)c3)nc3ccc(NC(=O)c4cccnc4)cc23)cc1 do in these assays?
T cruzi repl: 37.9; CHOP UPR activ: 10.0; UPR XBP1 act: -2.0; L major viab: 99.9*; CHOP inhibitor: -9.0; Dynein transport: 0.556

Results for COCCn1c(N)c(N(Cc2ccccc2)C(=O)c2ccc(-c3ccc(Cl)cc3)o2)c(=O)[nH]c1=O ?
T cruzi repl: 1.8; CHOP UPR activ: -0.7; UPR XBP1 act: -1.2

What do the screens show for `CC(NC(=O)C(NS(=O)(=O)c1cccs1)C(C)C)c1ccc(S(N)(=O)=O)cc1` (stereo not drawn)?
CHOP UPR activ: 2.1; UPR XBP1 act: 1.6

What do the screens show for `Nc1cc2c(cc1C(=O)c1ccccc1)OCCO2`?
T cruzi repl: 2.4; CHOP UPR activ: -0.9; UPR XBP1 act: -1.4; L major viab: -3.1; CHOP inhibitor: 36.8; Dynein transport: -0.0844

What do the screens show for `CCNC(=S)Nc1cc(Cl)ccc1Oc1ccccc1`?
T cruzi repl: -3.4; CHOP UPR activ: -2.0; UPR XBP1 act: -3.7; L major viab: 66.7*; CHOP inhibitor: 15.3; Dynein transport: -0.583

What do the screens show for `Nc1nnc(SCc2ccc([N+](=O)[O-])cc2)s1`?
T cruzi repl: -8.3; CHOP UPR activ: -0.5; UPR XBP1 act: 2.5; L major viab: 0.7; CHOP inhibitor: 7.6; Dynein transport: -0.889

Results for COc1ccccc1NC(=O)/C(=C/c1cccc([N+](=O)[O-])c1)c1ccccc1 ?
T cruzi repl: 39.1; CHOP UPR activ: 5.6; UPR XBP1 act: -3.0; L major viab: 89.3*; CHOP inhibitor: 25.9; Dynein transport: 1.09

What do the screens show for `NC(=O)Cn1c(=O)n(CCC(=O)NCCSCc2ccccc2)c(=O)c2ccccc21`?
T cruzi repl: -5.3; CHOP UPR activ: 0.6; UPR XBP1 act: -0.7; L major viab: 0.1; CHOP inhibitor: 13.6; Dynein transport: -0.498

How did Cc1ccc(Cl)c(OCC(=O)Nc2cc(S(=O)(=O)N3CCOCC3)ccc2N2CCCC2)c1 do in these assays?
T cruzi repl: 15.1; CHOP UPR activ: 1.9; UPR XBP1 act: -6.6

Results for CCCCCC(=O)Nc1ccc(S(=O)(=O)NC2=NCCCCC2)cc1 ?
CHOP UPR activ: -0.6; UPR XBP1 act: 0.8

How did COc1ccc(C2CC(c3cccs3)=NN2C(=S)Nc2ccccc2)cc1OC (stereo not drawn) do in these assays?
T cruzi repl: 7.9; CHOP UPR activ: 3.1; UPR XBP1 act: -0.3; L major viab: 70.5*; CHOP inhibitor: -2.6; Dynein transport: -0.362

What do the screens show for `CC(C)(C)c1ccc(S(=O)(=O)Nc2noc3ccccc23)cc1`?
T cruzi repl: -6.9; CHOP UPR activ: 1.5; UPR XBP1 act: 1.2

What do the screens show for `O=Cc1cccn1-c1nccc(-c2ccco2)n1`?
T cruzi repl: -12.7; CHOP UPR activ: 0.5; UPR XBP1 act: 0.5; L major viab: 6.1; CHOP inhibitor: 15.1; Dynein transport: 1.51

Results for O=c1c2ccccc2ncn1CCCOc1ccccc1[N+](=O)[O-] ?
T cruzi repl: -2.5; CHOP UPR activ: 3.6; UPR XBP1 act: 4.8; L major viab: 0.2; CHOP inhibitor: 33.4; Dynein transport: -0.276

What do the screens show for `CCOc1ccc(CCNC(=O)C2=C(C)C(=O)OC23CCCCC3)cc1OCC`?
T cruzi repl: -10.8; CHOP UPR activ: 0.3; UPR XBP1 act: 0.7; L major viab: -1.3; CHOP inhibitor: -1.6; Dynein transport: 0.473
